# Source: ChEMBL document CHEMBL1156686, “Xanthine oxidase-activated prodrugs of thymidine phosphorylase inhibitors” (Eur J Med Chem, 2008)
# The source made the active and inactive calls. No cut-off for these calls is given here.
# Tests used:
# [1] = biological target: Thymidine phosphorylase (Escherichia coli K-12) (UniProt P07650); test: Inhibition of Escherichia coli thymidine phosphorylase at 45 uM
# Summary of the method: (§1)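 Recombinant E. coli TP (0.00883 U per 0.2 ml) added to start a continuous spectrophotometric assay. Mix: 0.13 mM 5-nitro-2'-deoxyuridine substrate in 0.1 M potassium phosphate, pH 7.4, 25 °C, read at 355 nm in a microplate. Initial velocity compared with the mean of at least two no-inhibitor controls. Where derived, IC50 used at least five concentrations spanning the value.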
# [2] = biological target: Thymidine phosphorylase (Escherichia coli K-12) (UniProt P07650); test: Inhibition of Escherichia coli thymidine phosphorylase at 68.4 to 136.9 uM; summary of the method: as §1
# [3] = biological target: Thymidine phosphorylase (Escherichia coli K-12) (UniProt P07650); test: Inhibition of Escherichia coli thymidine phosphorylase at 106.3 to 212.6 uM; summary of the method: as §1
# [4] = biological target: Thymidine phosphorylase (Escherichia coli K-12) (UniProt P07650); test: Inhibition of Escherichia coli thymidine phosphorylase at 158 uM; summary of the method: as §1
# [5] = biological target: Thymidine phosphorylase (Escherichia coli K-12) (UniProt P07650); test: Inhibition of Escherichia coli thymidine phosphorylase at 163 uM; summary of the method: as §1
# [6] = biological target: Thymidine phosphorylase (Escherichia coli K-12) (UniProt P07650); test: Inhibition of Escherichia coli thymidine phosphorylase at 47.2 uM
# Summary of the method: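 Recombinant E. coli TP; continuous spectrophotometric assay at 355 nm, 25 °C, 0.2 ml. Contains 0.13 mM 5-nitro-2'-deoxyuridine substrate in 0.1 M potassium phosphate pH 7.4. Reaction started with TP (0.00883 U/0.2 ml). Inhibitor added from stock. Initial velocity compared with the mean of at least two no-inhibitor controls.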
# [7] = biological target: T1, Thymidine phosphorylase (Homo sapiens) (UniProt P19971); test: Inhibition of human recombinant thymidine phosphorylase at 62.3 uM
# T1 sequence (whole entry): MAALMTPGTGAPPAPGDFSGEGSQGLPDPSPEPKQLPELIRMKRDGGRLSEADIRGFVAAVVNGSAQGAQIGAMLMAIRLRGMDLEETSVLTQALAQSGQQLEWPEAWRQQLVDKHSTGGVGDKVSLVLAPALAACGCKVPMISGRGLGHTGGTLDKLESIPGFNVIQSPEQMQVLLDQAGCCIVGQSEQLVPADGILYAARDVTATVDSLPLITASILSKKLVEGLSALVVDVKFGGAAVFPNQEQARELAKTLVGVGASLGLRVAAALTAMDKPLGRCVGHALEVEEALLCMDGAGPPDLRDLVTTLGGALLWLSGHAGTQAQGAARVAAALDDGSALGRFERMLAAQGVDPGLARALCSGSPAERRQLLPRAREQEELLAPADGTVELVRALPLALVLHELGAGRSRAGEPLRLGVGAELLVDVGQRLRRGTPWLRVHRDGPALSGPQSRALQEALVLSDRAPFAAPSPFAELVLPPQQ
# Summary of the method: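 Recombinant human TP expressed in V79 Chinese hamster cells; continuous spectrophotometric assay at 355 nm, 25 °C. Uses 0.33 mM 5-nitro-2'-deoxyuridine substrate in 0.1 M potassium phosphate pH 7.4. Reaction started by adding enzyme. Inhibition taken from initial velocity relative to the mean of at least two no-inhibitor controls.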
# [8] = biological target: Thymidine phosphorylase (Escherichia coli K-12) (UniProt P07650); test: Inhibition of Escherichia coli thymidine phosphorylase at 74 to 148 uM; summary of the method: as §1
# [9] = biological target: Thymidine phosphorylase (Escherichia coli K-12) (UniProt P07650); test: Inhibition of Escherichia coli thymidine phosphorylase at 103.6 to 207.2 uM; summary of the method: as §1
# [10] = biological target: Thymidine phosphorylase (Escherichia coli K-12) (UniProt P07650); test: Inhibition of Escherichia coli thymidine phosphorylase at 73.7 to 147.7 uM; summary of the method: as §1
# [11] = biological target: Thymidine phosphorylase (Escherichia coli K-12) (UniProt P07650); test: Inhibition of Escherichia coli thymidine phosphorylase at 66 uM; summary of the method: as §1
# Sequence of Thymidine phosphorylase (Escherichia coli K-12) (P07650 whole entry, looked up): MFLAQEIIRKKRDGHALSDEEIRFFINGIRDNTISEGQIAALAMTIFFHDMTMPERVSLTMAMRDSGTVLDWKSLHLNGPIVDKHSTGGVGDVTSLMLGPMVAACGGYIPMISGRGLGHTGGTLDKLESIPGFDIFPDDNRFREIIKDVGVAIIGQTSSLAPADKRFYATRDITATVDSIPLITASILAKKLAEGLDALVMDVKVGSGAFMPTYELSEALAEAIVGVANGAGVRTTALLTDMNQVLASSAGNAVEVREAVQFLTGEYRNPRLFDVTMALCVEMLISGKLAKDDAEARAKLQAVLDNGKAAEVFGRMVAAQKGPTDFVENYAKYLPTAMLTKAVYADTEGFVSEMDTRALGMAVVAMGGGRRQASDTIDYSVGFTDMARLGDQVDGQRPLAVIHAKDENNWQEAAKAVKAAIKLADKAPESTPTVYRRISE
smiles,measurement,setting,value
O=c1[nH]c(=S)[nH]c2[nH]ccc12,Activity,[1],inactive
Nc1[nH]c(=O)ncc1Br,Activity,[2],inactive
Nc1ncncc1Br,Activity,[3],inactive
O=c1[nH]c(=O)c2nc[nH]c2[nH]1,Activity,[4],inactive
O=c1nccc2[nH]ccn12,Activity,[5],inactive
N=C1CCCN1Cc1nc[nH]c(=O)c1Cl,Activity,[6],inactive
same,Activity,[7],inactive
O=c1ncc2cc[nH]c2[nH]1,Activity,[8],inactive
O=c1[nH]cnc2[nH]ccc12,Activity,[9],inactive
Nc1nc[nH]c(=O)c1Br,Activity,[10],inactive
Cc1nc[nH]c(=O)c1Cl,Activity,[11],inactive
